Screening results deposited in PubChem by several laboratories.
H9c2 protect = protects H9c2 cardiomyocytes from peroxide injury | H2O2 injury protection, ATPLite, 2 h | protection from H2O2 cell death, % at 20 µM | 360,000 compounds, 0.63% hits | AID 588492;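 active = compounds giving at least 50% protection of heart cells from peroxide-induced death in the single-dose screen, raw or plate-pattern-corrected value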;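 also: 0% = DMSO wells with peroxide and 100% = DMSO wells without peroxide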
CHOP UPR activ = activators of apoptotic arm of unfolded protein response (CHOP); activation, % at 10 µM; CHO-CHOP luciferase reporter, UPR activation, luminescence; percent of tunicamycin response over DMSO baseline; 330,000 compounds, 0.34% hits;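 active = at 10 µM dose, activation of 40% or more, normalized to positive control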;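 also: 100% = tunicamycin at 10 µg/mL and 0% = DMSO alone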
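System: CHO CHOP reporter cells. Amount: 500 cells per well. Buffer or medium: F12 medium, 10% FBS. Compound dosing: one dose, 10 µM in 0.5% DMSO. Incubation: 6 h compound exposure at 37 °C after overnight seeding. Technique: Steady-Glo luciferase luminescence. Benchmarks: tunicamycin and DMSO controls.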
iPSC survival up = increases survival of single human iPS cells; survival enhancement, % at 20 µM; AID 602274; 360,000 compounds, 0.044% hits; hiPSC single-cell survival, ATPlite luminescence; 100% = ROCK inhibitor wells, 0% = DMSO; in the data active = survival enhancement above about 18%;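 also: cells exposed to compounds for 16 hours before the ATP read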
CHOP inhibitor = inhibitors of CHOP induction in ER stress response. 220,000 compounds, 3.8% hits. CHO-K1 CHOP-promoter luciferase, tunicamycin-induced, 15-18 h. inhibition, % at 10 µM;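 active = compounds that reduced the stress-induced luciferase reporter signal by more than about 70% of percent inhibition, limit read from the data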;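 also: 0% = tunicamycin plus vehicle and 100% = wells without tunicamycin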
XBP1 UPR activ = activators of adaptive arm of unfolded protein response (XBP1) | CHO-XBP1 luciferase reporter, IRE1-XBP1 UPR activation, luminescence; percent of tunicamycin response, DMSO as zero | activation, % at 20 µM | 330,000 compounds, 0.33% hits;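 active = versus positive control, 20 µM dose yields 30% or more activation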;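 also: 100% = tunicamycin at 10 µg/mL and 0% = DMSO only wells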
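Material: CHO-XBP1 cells stably carrying IRE1-XBP1-driven luciferase reporter | Medium: F12 with 10% serum | Compound dosing: 20 µM single concentration, DMSO 1% | Incubation: Overnight seeding at 37 °C, 6 h compound treatment at 37 °C | Detection: Steady-Glo luminescence read | Read-out basis: % activation of reporter signal versus tunicamycin and DMSO controls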
CHOP UPR conf = apoptotic UPR (CHOP) activation, confirmed. shares compounds with CHOP UPR activ. CHO-CHOP cells, CHOP-luciferase reporter luminescence; percent of tunicamycin response, DMSO as zero. activation, % at 10 µM. 1,000 compounds, 64% hits. AID 463112; in the data active = activation above about 33%;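 also: 0% = DMSO wells and 100% = tunicamycin 10 µg/mL wells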
Numbers without * were called inactive; . = no result shown. This is one part of a sample in which hits are shown more often than they occur.

SMILES | H9c2 protect | CHOP UPR activ | iPSC survival up | CHOP inhibitor | XBP1 UPR activ | CHOP UPR conf
CC(C)c1nnc(NC(=O)c2nc(S(=O)(=O)Cc3ccccc3F)ncc2Cl)s1 | . | 55.8* | . | . | -8.5 | 17.6
C1=CC2=NC34CCCCC3CC3=C(CCCC3)N4C2=CC1=NC1CCCCC1 (stereo not given) | -15.4 | 48.5* | -0.2 | . | 10.2 | 1.0
CC(=O)N(C)c1ccc(NC(=O)C(Sc2ccccc2)c2ccccc2)cc1 (stereo not given) | 7.0 | 0.6 | -0.5 | -11.5 | -1.7 | .
CCOC(=O)c1cc(-c2ccc(/C=C3/C(=O)N(c4ccc(C(=O)O)cc4)N=C3C)o2)ccc1Cl | 13.6 | 87.0* | 0.4 | . | 6.1 | 135.5*
O=C(Nc1nc2ccc(F)cc2s1)c1ccccn1 | . | 79.9* | . | 81.4* | -7.7 | 73.2*
CC(C)C[C@@H](CNCC(=O)[C@H](Cc1ccccc1)NC(=O)c1[nH]cnc1C(=O)N[C@@H](C)CN)NC(=O)c1nc[nH]c1C(=O)N[C@@H](C)C(=O)O | -0.9 | . | 1.3 | . | . | .
N[C@H](CCC(=O)NCS(=O)(=O)O)C(=O)O | . | . | . | 2.0 | . | .
COc1c(OC)c(O)c2c(=O)c(O)c(-c3ccccc3)oc2c1OC | 0.4 | 4.2 | -0.6 | -5.0 | 4.9 | .
O=C(NCCc1c[nH]c2ccccc12)c1ccc([N+](=O)[O-])o1 | -17.3 | . | -0.8 | . | . | .
CC(C)(C)OC(=O)NCc1ccc(CNC(=O)c2nc[nH]c2C(=O)NCc2ccccc2)cc1 | -2.9 | -0.5 | 3.0 | . | -2.0 | .
Brc1ccc(CN2CCN(Cc3c[nH]c4ccccc34)CC2)cc1 | -9.1 | 12.8 | -0.6 | . | 14.0 | .
COc1cc2c(cc1NC(=S)Nc1cccc3ccccc13)oc1ccccc12 | -12.2 | 3.7 | -4.0 | 41.1 | 3.9 | .
Cc1ccc(-c2nn3c(C)nnc3s2)cc1NC(=O)c1ccc(-c2ccc(Cl)cc2Cl)o1 | -20.5 | 45.6* | 1.3 | 80.6* | 51.4* | 35.2*
Cc1onc(-c2ccccc2)c1C(=O)NC(=S)NNC(=O)c1ccc(O)cc1 | 33.7 | 3.1 | -0.9 | 65.4 | -1.6 | .
O=c1[nH]cc(S(=O)(=O)N2CCN(c3ccc(F)cc3)CC2)c(=O)[nH]1 | 3.8 | . | -0.9 | . | . | .
O=C(Oc1ccccc1/C=C\C(=O)c1cc2ccccc2o1)c1ccccc1 | -21.4 | 73.1* | -3.8 | -36.6 | 27.4 | 243.9*
CCCCCCCCOc1ccc(C2OC34CCCCC3C(C#N)(C#N)C2(C#N)C(=N)O4)cc1 (stereo not given) | -2.4 | 45.0* | 1.2 | -46.2 | -1.9 | 28.6
CC(C)(Oc1ccc(Cl)cc1)C(=O)NCC1CCCO1 (stereo not given) | 0.5 | 0.2 | 0.2 | . | 0.2 | .
Cc1cccnc1NC(=O)C1CCC1 | 3.1 | 0.5 | 0.0 | . | -4.1 | .
C=CCN=c1scc(C)n1/N=C/c1ccc(O)c(O)c1 | 65.2* | 302.1* | -0.9 | -103.3 | 18.9 | 208.4*
Cc1cccc(CS(=O)(=O)c2ncc(Cl)c(C(=O)Nc3nnc(C(C)C)s3)n2)c1 | -10.6 | 105.2* | 0.1 | . | -7.3 | 25.1
Cc1ccc(-c2nn(-c3ccccc3)cc2NC(=O)CCl)cc1 | -26.6 | 81.6* | -1.1 | 104.5* | -5.3 | 0.3
Cc1ccc(C)c2sc(N3CCN(C(=O)c4ccc([N+](=O)[O-])o4)CC3)nc12 | -3.9 | 82.8* | -0.1 | . | 6.8 | 60.8*
NC(=O)C1CCN(C2=C(Cl)C(=O)c3ccccc3C2=O)CC1 | -12.8 | 393.6* | -0.6 | -183.0 | 3.9 | -10.3
COc1cc(S(=O)(=O)Nc2ccccc2)ccc1N=Cc1c(C)[nH]n(-c2ccc(C)cc2)c1=O | . | 2.0 | . | 48.7 | 0.8 | .
Brc1ccccc1CN1CCN(Cc2c[nH]c3ccccc23)CC1 | . | 41.5* | . | . | -8.3 | 153.4*
CN=c1scc(-c2ccco2)n1/N=C/c1ccc(O)c(O)c1 | -8.7 | 51.9* | -2.9 | 23.1 | -3.3 | 69.8*
COCCn1nnnc1C(c1cc2cc(OC)ccc2[nH]c1=O)N1CCC(Cc2ccccc2)CC1 (stereo not given) | 3.2 | 0.1 | 0.3 | . | -3.2 | .
Cc1nn(-c2ccccc2)c(C)c1-c1ccccc1O | -2.9 | 2.2 | 1.4 | . | -5.8 | .
